In the EternaBench riboswitch data:

Test system: MS2 coat protein
Test: apparent Kd, MS2 coat protein; higher = weaker binding; RNA-MaP array; FMN 200 µM where present
Procedure, shortened: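 Stalled E. coli RNA polymerase transcribed the designs on Illumina sequencing-chip clusters. SNAP-549-labelled MS2 coat protein was titrated from 0.7 or 1.5 nM, doubling to 3 µM, without and then with constant ligand, in 100 mM Tris-HCl pH 7.5, 80 mM KCl, 4 mM MgCl2, BSA, DTT, yeast tRNA and Tween-20. Per-cluster binding curves were fitted to green signal normalised to red-channel RNA signal and control-cluster median Fmax. The apparent Kd is the median of the filtered fits.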

[1] = designed as: OFF switch for flavin mononucleotide, no ligand
[2] = ligand present: flavin mononucleotide, designed as: OFF switch for flavin mononucleotide
[3] = designed as: ON switch for flavin mononucleotide, no ligand
[4] = ligand present: flavin mononucleotide, designed as: ON switch for flavin mononucleotide

Sequence | apparent Kd [1] | apparent Kd [2] | apparent Kd [3] | apparent Kd [4]
GUCAGCUCGUGAGGAUAUAAAACACUGCUUCGGCAGUGUAUUAAGAUCACAUGAGGAUCACCCAUGUAGAAGGCACGAGCUGAU | 5.05 nM | 6.38 nM | – | –
UUGCACGUCGUAGGAUAUGUAGGAUAUUCCUACAUGAGGAUCACCCAUGUUGACAUGGAAGAAGGACAGAAGGACGAUGUCCAU | – | – | 686 nM | 10.9 nM
UAAUAUUUAUGAUAUUAUGACAGUAGAAGGCUAUACAUGUUGAUACAUGAGGAUCACCCAUGUAUAGAGGAUAUAUACAUAUAU | 681 nM | 315 nM | – | –
ACAUUGCGAGGAUAUACAUGAGGAUCACCCAUGUGGUGGCAGAUACGGUAGGGCUAGUGUAGAAGGUGUCAUGG | 528 nM | 435 nM | – | –
CUAAUGAGUGCGAGCUGACACAUGAGGAUCACCCAUGUAACACAGGAUAUCUGUCAAGGCGUGAAAGAGAAGGGUGGUCGGAAA | – | – | 142 nM | 263 nM
AAAAAGUCAGGAUAUUCGGAAGGGAAAGCGCAAACCCAACCGAAGAAGGGACAUGAGGAUCACCCAUGUAAAAA | 26.7 nM | 39 nM | – | –
AUAUGAUAGAUAGGAUAUACUAUGGUUGAAGAAGUAGAAGGAUCAAUAGGGAAAUGUACAUGAGGAUCACCCAUGUUAUGGAUU | – | – | 29.7 nM | 26.9 nM
CCGGGCUAGGAGAAGGGCUAGAGUGUGAUAUAUUUGCCCGCGAGCACAUGAGGAUCACCCAUGUAGCAGGAUAUCCAAGCCGGU | 7.25 nM | 21.2 nM | – | –
UUCUAGCUCACAGGAUAUGGGUAUCGACGAUGCCCAGAAGGGUGAUUUGGCACAUGAGGAUCACCCAUGUGGGCGCUUGAAUAU | – | – | 45 nM | 98 nM
UAGGAGUCAGGAUAUGCGAGAGAUGGAAGUAAGGGAUGAGAGCAGAAGGGACAUGAGGAUCACCCAUGUAAGGA | 39.7 nM | 37.8 nM | – | –
GUGGCGGCCACAGGAUAUACCCGCGGUAGCCUGGUAGAAGGGUGGUCUCUCAGUCACAACAUGAGGAUCACCCAUGUAGAAAUC | – | – | 25.8 nM | 35.5 nM
AUCAGCACGUGAGGAUAUGCGUCACUGCGUCAGCAGUGCGGUAAGAUCACAUGAGGAUCACCCAUGUAGAAGGCACGAGCUGAU | 21.4 nM | 49.8 nM | – | –
GCACAUGAGGAUCACCCAUGUGGUCCAGAAGGCCAGAGGACUUGCUUUUAGCAAGUCCUUCAAAUGGAGGAUAUGGAGGGUUCU | – | – | 237 nM | 42 nM
UUGGCCGUCGUAGGAUAUGUAGGAUAUUCCUACAUGAGGAUCACCCAUGUUGACAUGGAAGAAGGACAGAAGGACGAUGUCCAU | – | – | 365 nM | 4.87 nM
ACAUGCGGAUGAGGAUAUUCAUCCAUGAGGAUAGAAGAAGGCAUACAUGAGGAUCACCCAUGUAUACACAUGAGGAUCCCUUAU | 59 nM | 137 nM | – | –
UUAUACGCUGAGGAUAUUAUCACUGAGAGGUGAUGAGAAGGCGGUACAUGAGGAUCACCCAUGUCUAUGGGCAG | 282 nM | 240 nM | – | –
CCUUCGUGAGGAUAUCAUAGACAGCUCUCAGAAAUGGUCAAUGAGAAGGCACAUGAGGAUCACCCAUGUGGGUC | 56.3 nM | 198 nM | – | –
UUUCGGCAUGUAGGAUAUGGAUCCGAUUAGGAUUUAGAAGGACAUGAGGAUCACCCAUGUGCAUUUAAUUGGUCAUUACCGUUU | 58.5 nM | 95.2 nM | – | –
AGAGUUUCGUUGUGACCCAUUCACAUGAGGAUCACCCAUGUAGAGGAUAUAAGUCACCACGGUACUUAGAAGGCUGCAGGUGUG | 6.83 nM | 12.5 nM | – | –
CGCCAUCCCGUUGGCGUGAGGAUACCAGAAGGGACGAUCUCACAUGAGGAUCACCCAUGUUAUAGUCAGGAUAUGGGUUCAUCA | – | – | 135 nM | 14.2 nM
GGUGGACAUGAGGAUCACCCAUGUGAGGAUAUCGGCUGGCUAGCGGCUGACGGCUGCUCGAGAAGGCGCAUUGU | 65.8 nM | 84.9 nM | – | –
AACACGAGAGGUGUUAUCUAACCACAUGAGGAUCACCCAUGUAAGGAUAUCGCGGCUAUCGGCAUCGAGAAGGUACAGGGUGCA | 44.1 nM | 93.6 nM | – | –
GCCGUAAGUGUGAGGAUAUACCUAUGGAUACAUAGGUAGAAGGCACAUGAGGAUCACCCAUGUUCUUAAUCGGC | 130 nM | 296 nM | – | –
AGUACUACAGGAUAUACAUGAGUGAUACUCAUAUCCCUUCUACAUGAGGAUCACCCAUGUAGAAGGGUAGUACA | 15.2 nM | 11.7 nM | – | –
UACAUGAGGAUCACCCAUGUUUUGUCGUGUAUGGUAUUUAUCUAGGAUAUCAAUGUAUUUAUGUAUGAGAAGGAGAAUAUUAAU | 45.7 nM | 37.3 nM | – | –
UGUGUGUGGGCAGGAUAUGCAUGAAUAUGUAUGAUGUAGUGUGAUGUAACAUGAGGAUCACCCAUGUAGAAGGGCCGGUGUAUG | 94.5 nM | 122 nM | – | –
GGAUAGUGAGGAUAUCGAUGUUAGGAGGAGUAGAUAGGAGGCGAGAAGGCACAUGAGGAUCACCCAUGUAUGGA | 58.7 nM | 45.5 nM | – | –
